Published values of several laboratories.
Each line is one published result; the experiments were not run side by side.
Target: Carbonic anhydrase 2 (CA2, Homo sapiens, UniProt P00918)
Read-out: enzyme activity
Action: inhibitor

Cc1cncc(CN2CCC(=C3c4ccc(Cl)cc4CCc4cccnc43)CC2)c1
IC50 (absorbance; pH 7.4): 14.6 µM

COc1ccc2oc(=O)c(-c3csc(Nc4ccc(C(=O)O)cc4)n3)cc2c1
IC50 (absorbance): 4.61 µM

CN(C/C=C/C#CC(C)(C)C)Cc1cccc2ccccc12
IC50 (absorbance; pH 7.4): 32.2 µM

CC1CCCCC1CC(=O)Nc1nnc(S(N)(=O)=O)s1 (stereo not drawn)
Ki (stopped-flow): 0.0292 µM

OC1CCN(c2ccc(/C=N/NC(=S)Nc3ccc(Br)cc3)cc2)CC1
IC50 (absorbance): 0.332 µM

NS(=O)(=O)c1nnc(NC(=O)CCC2CCCCO2)s1 (stereo not drawn)
Ki (stopped-flow): 0.00084 µM

Cc1ccc(CNC(=S)N/N=C/c2ccc(N3CCC(O)CC3)cc2)cc1
IC50 (absorbance): 0.698 µM

CC[C@H]1OC(=O)[C@H](C)[C@@H](O[C@H]2C[C@@](C)(OC)[C@@H](O)[C@H](C)O2)[C@H](C)[C@@H](O[C@@H]2O[C@H](C)C[C@H](N(C)C)[C@H]2O)[C@](C)(O)C[C@@H](C)CN(C)[C@H](C)[C@@H](O)[C@]1(C)O
IC50 (absorbance; pH 7.4): 13 µM

O=C(O)c1ccc(Nc2nc(-c3cc4cc(Br)ccc4oc3=O)cs2)cc1
IC50 (absorbance): 1.29 µM

NS(=O)(=O)c1nnc(NC(=O)CCc2ccc(F)cc2)s1
Ki (stopped-flow): 0.0036 µM

CCOC(=O)N1CCC(=C2c3ccc(Cl)cc3CCc3cccnc32)CC1
IC50 (absorbance; pH 7.4): 13.1 µM

Cc1cccc(CC(=O)Nc2nnc(S(N)(=O)=O)s2)c1
Ki (stopped-flow): 0.0368 µM

COc1ccc(NC(=S)N/N=C/c2ccc(N3CCC(O)CC3)cc2)cc1
IC50 (absorbance): 0.579 µM

NS(=O)(=O)c1nnc(NC(=O)CCCC2CCCCC2)s1
Ki (stopped-flow): 0.0088 µM

CC(C)CNC(=S)N/N=C/c1ccc(N2CCC(O)CC2)cc1
IC50 (absorbance): 0.695 µM
